Key:
[1] = single-dose 20 mg ezetimibe; cited from earlier work
[2] = healthy subjects, 7 day-dosing, coadministration with rosuvastatin; cited from earlier work
[3] = Tolerability: adverse events in healthy male volunteers; assay type: in vivo, human; conditions: multiple oral doses over 10 days, healthy male subjects
Procedure, shortened: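 Healthy Korean men took the single or combined drugs once daily for 10 days in a 3-period crossover. Monitoring ran throughout and covered vital signs, 12-lead ECG, hematology, blood chemistry, urinalysis and physical examinations. AEs were recorded by symptom, duration, intensity, drug relationship, outcome and seriousness. Counts are subjects (events); frequencies were compared by Fisher's exact test.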

[4] = Steady-state plasma pharmacokinetics of free and total ezetimibe; assay type: in vivo, human
Procedure, shortened: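 Ezetimibe 10 mg was given orally once daily for 10 days, alone or with rosuvastatin 20 mg, fasted, in a crossover. EDTA plasma was sampled 0–72 h after the day-10 dose. LC-MS/MS (ezetimibe-d4 internal standard) measured free and total (free plus glucuronide) ezetimibe; LLOQ was 0.2 and 0.5 ng/mL. Analysis was non-compartmental on actual times, with t1/2 as ln(2)/λz. Log-transformed Cmax,ss and AUCτ,ss were compared by ANOVA as geometric mean ratios with 90% CI.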

LDL-C [5] = conditions: volunteers with hypercholesterolemia, n=8 per group, ezetimibe 10 mg; cited from earlier work
LDL-C [6] = conditions: ezetimibe administered with atorvastatin; cited from earlier work
plasma cholesterol = conditions: in humans; cited from earlier work
cholesterol absorption = conditions: rat model; cited from earlier work

amount of free ezetimibe in the body ([4]; relative to conjugate/total ezetimibe) [%] | 90% CI of geometric mean ratio for Cmax,ss of free ezetimibe ([4]; single versus combination treatment, exception to 0.80–1.25) | SMILES | AEs and physical examinations [1] | Cmax,ss of free ezetimibe [1] [ng/mL] | 90% CI of AUCmax,ss ratio of free ezetimibe on coadministration [2] | 90% CI of Cmax,ss ratio of free ezetimibe on coadministration [2] | tolerability [3] | subjects achieving a 35%–50% reduction of LDL-C (LDL-C [5]) | additional reductions in LDL-C levels (LDL-C [6]) | reduction of plasma cholesterol (plasma cholesterol) | cholesterol absorption inhibiting activity (relative potency) (cholesterol absorption)
< 8 | 1.038–1.346 | O=C1[C@H](CC[C@H](O)c2ccc(F)cc2)[C@@H](c2ccc(O)cc2)N1c1ccc(F)cc1 [Ezetimibe] | no AEs or clinically significant changes | 5.2 | 1.094–1.341 | 0.994–1.285 | well tolerated | 1 of 8 | 12%–19% | 15%–20% | –
– | – | CC(C)c1nc(N(C)S(C)(=O)=O)nc(-c2ccc(F)cc2)c1/C=C/[C@@H](O)C[C@@H](O)CC(=O)O [Rosuvastatin] | – | – | – | – | well tolerated | – | – | – | –
– | – | O=C(O)[C@H]1O[C@@H](Oc2ccc([C@@H]3[C@@H](CC[C@H](O)c4ccc(F)cc4)C(=O)N3c3ccc(F)cc3)cc2)[C@H](O)[C@@H](O)[C@@H]1O [ezetimibe glucuronide] | – | – | – | – | – | – | – | – | more potent than ezetimibe

— paper PMC5903480 (Drug Design, Development and Therapy, 2018)
